ChEMBL document CHEMBL1129931, “Structure-activity studies on 2-methyl-3-(2(S)-pyrrolidinylmethoxy) pyridine (ABT-089): an orally bioavailable 3-pyridyl ether nicotinic acetylcholine receptor ligand with cognition-enhancing properties” (J Med Chem, 1997)
Activity calls are given as the source filed them. The rule behind the calls is not given here.

Tests used:
[1] = Oral bioavailability in dog; assay type: ADME, organism-based, Canis lupus familiaris; conditions: in vivo
In short: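 Fasted beagle dogs (n = 3–6) received 500 nmol/kg by oral gavage or slow iv bolus. Jugular plasma was sampled over 8 h, and parent drug was measured by reverse-phase HPLC. Bioavailability is reported as mean ± SEM.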

[2] = target: Neuronal acetylcholine receptor subunit alpha-7 (Homo sapiens, UniProt P36544); assay: Bindind affinity value obtained by measuring the displacement of radioligand [125I]alpha-bungarotoxin from K-28 cells stably express human Nicotinic acetylcholine receptor alpha7; assay type: cell-based
Neuronal acetylcholine receptor subunit alpha-7, sequence (P36544 whole entry): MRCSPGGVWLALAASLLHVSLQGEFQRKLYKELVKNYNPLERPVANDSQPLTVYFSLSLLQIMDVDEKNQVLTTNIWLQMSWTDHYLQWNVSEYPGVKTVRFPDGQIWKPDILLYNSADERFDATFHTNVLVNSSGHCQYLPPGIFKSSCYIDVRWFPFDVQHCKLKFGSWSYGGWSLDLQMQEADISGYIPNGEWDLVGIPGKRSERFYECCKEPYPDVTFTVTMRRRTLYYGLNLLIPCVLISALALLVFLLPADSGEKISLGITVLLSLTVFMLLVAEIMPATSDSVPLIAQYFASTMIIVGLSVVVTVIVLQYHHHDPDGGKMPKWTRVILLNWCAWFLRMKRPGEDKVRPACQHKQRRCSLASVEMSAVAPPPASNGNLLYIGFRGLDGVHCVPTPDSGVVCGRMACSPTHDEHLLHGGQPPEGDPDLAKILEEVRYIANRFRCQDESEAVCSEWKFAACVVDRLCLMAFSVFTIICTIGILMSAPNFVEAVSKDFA

[3] = Half-life was measured in (in vitro) dog liver slice experiments; assay type: ADME, Canis lupus familiaris; conditions: dog liver slices
In short: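 Compounds at a final 12 μg/mL were incubated with dog liver slices at 37 °C for times up to 24 h. Medium was removed and frozen, then parent compound was quantified by HPLC. Half-life and % remaining at 24 h were reported.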

[4] = system: IMR-32; assay: The maximal efficacy relative to 100 uM nicotine; assay type: functional, Homo sapiens
[5] = Half-life was measured in (in vitro) dog liver slice experiments following intravenous administration to dogs; assay type: ADME, organism-based, Canis lupus familiaris; conditions: in vivo
In short: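 Beagle dogs were fasted overnight, with water available. They received 500 nmol/kg as a slow iv bolus into the saphenous vein. Jugular blood was sampled over 8 h, and plasma parent drug was measured by reverse-phase HPLC (electrochemical or derivatization/fluorescence detection).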

[6] = system: IMR-32; assay: Concentration required to elicit ganglionic receptors measured using [86Rb+] flux functional assay in a human neuroblastoma-derived IMR-32 cell line; assay type: cell-based
In short: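 Ganglionic-type (α3-containing) receptor function assessed as 86Rb+ flux in human neuroblastoma IMR-32 cells; EC50 reported as mean ± SEM, n = 3–5.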

[7] = target: Neuronal acetylcholine receptor; assay: Binding affinity value obtained by measuring the displacement of radioligand [3H](-)-cytisine from whole rat brain Nicotinic acetylcholine receptor
[8] = target: Neuronal acetylcholine receptor; assay: Binding affinity value obtained by measuring the displacement of radioligand [3H](-)-cytisine from a preparation of whole rat brain
[9] = system: Mus musculus; assay: Minimum dose of the drug (intraperitoneal) required that elicited a statistically significant response in mouse inhibitory avoidance assay; assay type: functional
In short: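 Mice were dosed ip 15 min before training in a dark-light chamber, where entering the dark side was paired with a mild foot shock. The index of memory was latency to enter the dark chamber in a later test session.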

[10] = system: Mus musculus; assay: Minimum dose of the drug (intraperitoneal) required for elicited a statistically significant response in seizure assay; assay type: functional
[11] = system: Mus musculus; assay: Minimum dose of the drug (intraperitoneal) required for elicited a statistically significant response in hypothermia assay; assay type: functional
In short: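 Body temperature was taken by rectal probe inserted 3 cm, about 20 min after ip injection. The same mice had just completed a 15-min open-field activity session.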

[12] = system: Mus musculus; assay: Minimum dose of the drug (intraperitoneal) required elicited a statistically significant response in locomotor activity assay; No significant effect at (0.0062-6.2) dose range; assay type: functional, organism-based

| SMILES | bioavailability [1] [%] | Ki [2] [µM] | half-life [3] [h] | Max [4] [%] | half-life [5] [h] | EC50 [6] [µM] | Ki [7] [µM] | Ki [8] [µM] | EDmin [9] [µM/kg] | EDmin [10] [µM/kg] | EDmin [11] [µM/kg] | EDmin [12] |
| --- | --- | --- | --- | --- | --- | --- | --- | --- | --- | --- | --- | --- |
| Cc1ncccc1OC[C@H]1CCCN1 | 66 | > 10 | > 24 | 11 | 1.4 | 50 |  |  |  |  |  |  |
| Cc1ncccc1OC[C@H]1CCCN1C | 4.9 | > 10 | 8.5 |  | 0.61 |  | 3 |  |  |  |  |  |
| CN1CCC[C@H]1COc1cccnc1 |  | 1.53 |  | 100 |  | 63 |  | 0.00028 |  |  |  |  |
| Cc1ncccc1OC[C@@H]1CCCN1C | 5.8 | > 10 | 9 | 29 | 0.31 | 25 |  |  |  |  |  |  |
| Cc1cc([C@@H]2CCCN2C)on1 [ABT-418] | 1.2 | 4.05 | 3 | 85 | 0.21 | 64 |  |  | 0.062 | 62 | 19 |  |
| CN1CCC[C@H]1c1cccnc1 [NICOTINE] |  |  |  | 100 |  |  |  |  | 0.62 | 41 | 6.2 |  |
| Cc1ncccc1OC[C@@H]1CCCN1 [POZANICLINE] | 61.5 | > 10 | > 24 | 8 | 1.6 | 150 |  |  | 0.62 | 774 | >62 | inactive |
